pIC50: −log10 of the molar value. The source made the active and inactive calls. No cut-off for these calls is given here.
What was measured:
[1] = Inhibition of recombinant human 3-MST expressed in Escherichia coli assessed as inhibition of H2S generation using 3-MP as substrate preincubated with enzyme for 1 hr followed by incubation with substrate for 1 hr by AzMC probe based fluorescence analysis
Summary of the method: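 Same 3-MST/3-MP/AzMC assay, 1 h preincubation then 1 h kinetic read, at 3, 10, 30, 100 and 300 μM (final DMSO 0.3%). Run for compounds inhibiting at least 60% at 100 μM. Three experiments in triplicate. IC50 from nonlinear fit of data taken between min 20 and 40 of the 60 min read.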

[2] = target: Cystathionine gamma-lyase (Homo sapiens) (UniProt P32929); assay: Inhibition of human full length CSE using L-cysteine as substrate at 30 to 300 uM preincubated with enzyme for 1 hr followed by substrate and PLP addition for 2 hrs by AzMC probe based fluorescence analysis; conditions: dose 30-300 µM, time 3.0 hrs
Summary of the method: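 Human full-length CSE, 2 μg/well, preincubated 1 h with compound at 30 or 300 μM. Then added 5 μM PLP and 2 mM L-cysteine. AzMC fluorescence read kinetically for 2 h at 37 °C. Substrate background subtracted; percent of control, at least three replicates.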

MC-38 [3] = assay: Antiproliferative activity against mouse MC38 cells assessed as inhibition of cell proliferation measured after 24 hrs by MTT assay; assay type: functional, cell-based; conditions: MC-38, 24 h
MC38 = assay: Inhibition of 3-MST in mouse MC38 cells assessed as inhibition of H2S generation at 300 uM incubated for 4 hrs by AzMC probe based fluorescence analysis; assay type: cell-based
Summary of the method: (§1)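 Cells seeded at 60,000/well in 8-well chambers and allowed to adhere overnight. Exposed to 300 μM compound for 4 h, then supernatant replaced with 1 mM AzMC in HBSS plus glucose for 1 h. Fluorescence imaged by microscopy; mean pixel intensity expressed as percent of control.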

MC-38 [4] = assay: Antiproliferative activity against mouse MC38 cells assessed as inhibition of cell proliferation upto 300 uM measured after 24 hrs by MTT assay; assay type: functional, cell-based; conditions: dose microM <=300, time 24.0 hrs
Summary of the method: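 CT26 or MC38 cells in high-glucose DMEM with 10% FBS and penicillin/streptomycin, 37 °C, 5% CO2. Seeded at 10,000 cells/well and treated after 1 h adherence at 3, 10, 30, 100 and 300 μM (final DMSO 0.5%). After 24 h, medium replaced by 2 mg/mL MTT in PBS for 3 h. Formazan dissolved in DMSO, absorbance read at 590 nm minus 690 nm. Expressed as percent of control; three experiments in triplicate.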

CT26 [5] = assay: Antiproliferative activity against mouse CT26 cells assessed as inhibition of cell proliferation measured after 48 hrs by IncuCyte live-cell imaging assay; assay type: functional, cell-based; conditions: CT26, 48 h
MC-38 [6] = assay: Antiproliferative activity against mouse MC38 cells assessed as inhibition of cell proliferation measured after 48 hrs by IncuCyte live-cell imaging assay; assay type: functional, cell-based; conditions: MC-38, 48 h
CT26 [7] = assay: Inhibition of 3-MST in mouse CT26 cells assessed as inhibition of H2S generation at 300 uM incubated for 4 hrs by AzMC probe based fluorescence analysis; assay type: cell-based; summary of the method: as §1
CT26 [8] = assay: Antiproliferative activity against mouse CT26 cells assessed as inhibition of cell proliferation measured after 24 hrs by MTT assay; assay type: functional, cell-based; conditions: CT26, 24 h
[9] = target: T1, Cystathionine beta-synthase (Homo sapiens) (UniProt P35520); assay: Inhibition of human full length CBS using L-cysteine and L-homocysteine as substrate at 30 to 300 uM preincubated with enzyme for 1 hr followed by substrate, PLP and SAM addition for 2 hrs by AzMC probe based fluorescence analysis; conditions: dose 30-300 µM, time 3.0 hrs
T1 sequence (whole entry): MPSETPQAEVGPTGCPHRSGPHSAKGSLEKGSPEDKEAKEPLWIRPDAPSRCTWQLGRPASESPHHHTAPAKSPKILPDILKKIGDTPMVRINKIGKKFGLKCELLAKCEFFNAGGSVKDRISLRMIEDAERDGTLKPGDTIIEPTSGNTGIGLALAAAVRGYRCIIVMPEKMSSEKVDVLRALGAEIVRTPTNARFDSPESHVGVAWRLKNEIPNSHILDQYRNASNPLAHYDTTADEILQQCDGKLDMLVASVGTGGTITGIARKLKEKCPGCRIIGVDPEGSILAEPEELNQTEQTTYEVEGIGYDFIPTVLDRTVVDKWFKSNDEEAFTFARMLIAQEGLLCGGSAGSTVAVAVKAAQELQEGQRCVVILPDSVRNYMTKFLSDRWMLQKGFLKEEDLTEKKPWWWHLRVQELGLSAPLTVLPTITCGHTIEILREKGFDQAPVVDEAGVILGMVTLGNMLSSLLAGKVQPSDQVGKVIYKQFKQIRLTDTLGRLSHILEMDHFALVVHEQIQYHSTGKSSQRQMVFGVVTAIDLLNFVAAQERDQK
Summary of the method: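 Human full-length CBS, 0.5 μg/well, preincubated 1 h with compound at 30 or 300 μM. Then added 5 μM PLP, 2 mM L-cysteine, 2 mM L-homocysteine and 500 μM SAM. AzMC fluorescence read kinetically for 2 h at 37 °C. Substrate background subtracted; percent of control, at least three replicates.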

[10] = Inhibition of GYY4137-induced H2S release assessed as H2S-induced fluorescence signal at 300 uM measured after 2 hrs by AzMC probe based fluorescence analysis; assay type: functional; design: scale not given: the % may be the effect or the level left
Summary of the method: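 H2S scavenging/interference check in 50 mM Tris-HCl pH 8: compound at 300 μM with 100 μM AzMC and 5 mM GYY4137 as nonenzymatic H2S donor. Fluorescence read kinetically for 2 h at 37 °C (ex 365/em 450 nm). Signal loss above 20% flagged as potential scavenger/interferer.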

MC-38 [11] = assay: Antitumor activity against mouse MC38 cells xenografed in C57BL/6 mouse assessed as reduction in tumor growth at 20 mg/kg, ip administered daily for 2 weeks by caliper analysis; assay type: functional, organism-based
Homo sapiens = species on record: Homo sapiens; assay: Inhibition of recombinant human 3-MST expressed in Escherichia coli assessed as inhibition of H2S generation using 3-MP as substrate at 100 uM preincubated with enzyme for 1 hr followed by incubation with substrate for 1 hr by AzMC probe based fluorescence analysis; conditions: time 2.0 hrs
Summary of the method: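 Human recombinant 3-MST, 3 μg/well, in 50 mM Tris-HCl pH 8 preincubated 1 h at 37 °C with compound at 100 μM (from 100 mM DMSO stock). Then 2 mM 3-MP (no extra sulfur acceptor) and 10 μM AzMC added. Fluorescence read kinetically 1 h at 37 °C, ex 365/em 450 nm. Percent inhibition, mean of three replicates.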

Mus musculus = assay: Antitumor activity against mouse MC38 cells xenografed in C57BL/6 mouse assessed as euthanasia rate at 20 mg/kg, ip administered daily for 2 weeks and measured on day 32 (reference value: 75%); assay type: functional, MC-38; conditions: time 32 day

Chain of Cystathionine gamma-lyase (Homo sapiens) (P32929 whole entry): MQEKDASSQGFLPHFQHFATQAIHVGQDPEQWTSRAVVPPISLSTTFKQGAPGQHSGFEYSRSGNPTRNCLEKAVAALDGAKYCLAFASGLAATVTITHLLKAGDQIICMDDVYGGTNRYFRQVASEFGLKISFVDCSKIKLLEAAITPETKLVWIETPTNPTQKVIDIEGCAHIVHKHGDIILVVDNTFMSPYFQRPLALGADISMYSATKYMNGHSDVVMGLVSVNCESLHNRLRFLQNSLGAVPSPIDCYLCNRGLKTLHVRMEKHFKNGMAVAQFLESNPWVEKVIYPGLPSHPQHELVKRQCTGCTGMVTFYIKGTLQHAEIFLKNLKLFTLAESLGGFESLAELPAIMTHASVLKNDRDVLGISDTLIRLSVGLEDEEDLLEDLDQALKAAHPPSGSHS

## O=C(CSc1nccc(=O)[nH]1)c1ccc(O)cc1
[1]
  pIC50: 4.89
[2]
  inhibition: Active

## CC(=O)Nc1ccc(C(=O)CSc2nccc(O)n2)cc1
[1]
  pIC50: 4.84
MC-38 [3]
  pIC50: < 3.00
MC38
  inhibition: Active
MC-38 [4]
  Activity: inactive
CT26 [5]
  pIC50: < 3.00
[2]
  inhibition: inactive
MC-38 [6]
  pIC50: < 3.00
CT26 [7]
  inhibition: Active
CT26 [8]
  pIC50: 3.32
[9]
  inhibition: inactive

## O=C(CSc1nccc(=O)[nH]1)c1cc(Cl)c(O)c(Cl)c1
[1]
  pIC50: 4.92
[10]
  Activity: < 80%

## O=C(CSc1nccc(=O)[nH]1)c1ccc2ccccc2c1
[1]
  pIC50: 4.55
MC-38 [3]
  pIC50: 3.47
MC38
  inhibition: Active
CT26 [5]
  pIC50: 3.82
[2]
  inhibition: inactive
MC-38 [6]
  pIC50: 3.82
CT26 [7]
  inhibition: Active
CT26 [8]
  pIC50: 3.70
[9]
  inhibition: inactive

## Cc1cc(=O)[nH]c(SCC(=O)c2cccc3ccccc23)n1
[1]
  pIC50: 4.81
MC-38 [11]
  Activity: inactive
MC-38 [3]
  pIC50: 3.66
MC38
  inhibition: Active
CT26 [5]
  pIC50: 3.68
Homo sapiens
  inhibition: 68%
MC-38 [6]
  pIC50: 4.00
Mus musculus
  Activity: 67%
CT26 [7]
  inhibition: Active
CT26 [8]
  pIC50: 3.61

## Cc1cc(=O)[nH]c(SCC(=O)c2cc(O)cc(O)c2)n1
[1]
  pIC50: 4.63
MC-38 [3]
  pIC50: < 3.00
MC38
  inhibition: Active
MC-38 [4]
  Activity: inactive
CT26 [5]
  pIC50: < 3.00
[2]
  inhibition: inactive
MC-38 [6]
  pIC50: < 3.00
CT26 [7]
  inhibition: Active
CT26 [8]
  pIC50: < 3.00
[9]
  inhibition: inactive

## CC(=O)Nc1ccc(C(=O)CSc2nc(C)cc(O)n2)cc1
[1]
  pIC50: 5.00
MC-38 [3]
  pIC50: < 3.00
MC38
  inhibition: Active
MC-38 [4]
  Activity: inactive
CT26 [5]
  pIC50: < 3.00
[2]
  inhibition: inactive
MC-38 [6]
  pIC50: < 3.00
CT26 [7]
  inhibition: Active
CT26 [8]
  pIC50: < 3.00
[9]
  inhibition: inactive

## O=C(CSc1nccc(=O)[nH]1)c1cc(O)cc(O)c1
[1]
  pIC50: 4.47
[10]
  Activity: < 80%

## Cc1cc(=O)[nH]c(SCC(=O)c2ccc3ncccc3c2)n1
[1]
  pIC50: 4.79
[2]
  inhibition: Active

## Cc1cc(=O)[nH]c(SCC(=O)c2ccc(O)c(Cl)c2)n1
[1]
  pIC50: 4.60
[10]
  Activity: < 80%

## Cc1cc(=O)[nH]c(SCC(=O)c2ccc(O)c(F)c2)n1
[1]
  pIC50: 4.55
[10]
  Activity: < 80%

## O=C(CSc1nccc(=O)[nH]1)c1ccc(F)c2ccccc12
[1]
  pIC50: 4.50

## O=C(CSc1nccc(=O)[nH]1)c1ccc(O)c(I)c1
[1]
  pIC50: 4.85
[10]
  Activity: < 80%

## Cc1cc(=O)[nH]c(SCC(=O)c2ccc3c(c2)OCO3)n1
[1]
  pIC50: 4.71
MC-38 [3]
  pIC50: 3.44
MC38
  inhibition: Active
MC-38 [4]
  Activity: inactive
CT26 [5]
  pIC50: 3.28
[2]
  inhibition: inactive
MC-38 [6]
  pIC50: 3.11
CT26 [7]
  inhibition: Active
CT26 [8]
  pIC50: 3.30
[9]
  inhibition: inactive

## O=C(CSc1nccc(=O)[nH]1)c1ccc2ncccc2c1
[1]
  pIC50: 4.81
[10]
  Activity: < 80%

## Nc1c(Cl)cc(C(=O)CSc2nccc(=O)[nH]2)cc1Cl
[1]
  pIC50: 5.18
[10]
  Activity: < 80%

## O=C(CSc1nccc(=O)[nH]1)c1ccc(O)c(O)c1
[1]
  pIC50: 4.72
[10]
  Activity: < 80%

## O=C(CSc1nccc(=O)[nH]1)c1cccc2ccccc12
[1]
  pIC50: 5.14
MC-38 [11]
  Activity: Active
MC-38 [3]
  pIC50: 3.44
MC38
  inhibition: Active
CT26 [5]
  pIC50: 3.45
[2]
  inhibition: inactive
MC-38 [6]
  pIC50: 3.72
Mus musculus
  Activity: 33%
CT26 [7]
  inhibition: Active
CT26 [8]
  pIC50: 3.45
[9]
  inhibition: inactive

## Cc1cc(=O)[nH]c(SCC(=O)c2ccc(O)c(I)c2)n1
[1]
  pIC50: 4.77
[10]
  Activity: < 80%

## O=C(CSc1nccc(=O)[nH]1)c1ccc(O)c(F)c1
[1]
  pIC50: 4.67
[10]
  Activity: < 80%

## NC(=O)c1cc(C(=O)CSc2nccc(=O)[nH]2)ccc1O
[1]
  pIC50: 4.69
[10]
  Activity: < 80%

## O=C(CSc1nccc(=O)[nH]1)c1ccc(O)c(Cl)c1
[1]
  pIC50: 4.73
[10]
  Activity: < 80%

## Cc1cc(=O)[nH]c(SCC(=O)c2ccc(O)c(C(N)=O)c2)n1
[1]
  pIC50: 4.67
[10]
  Activity: < 80%

## Cc1cc(=O)[nH]c(SCC(=O)c2ccc3ccccc3c2)n1
[1]
  pIC50: 4.65

## Cc1cc(O)nc(SCC(=O)c2ccc(O)cc2)n1
[1]
  pIC50: 4.97
[10]
  Activity: < 80%

## Cc1cc(=O)[nH]c(SCC(=O)c2cc(Cl)c(O)c(Cl)c2)n1
[1]
  pIC50: 4.87
[10]
  Activity: < 80%

## Cc1cc(=O)[nH]c(SCC(=O)c2ccc(F)c3ccccc23)n1
[1]
  pIC50: 4.44

## Cc1cc(=O)[nH]c(SCC(=O)c2ccc(O)c3ccccc23)n1
[1]
  pIC50: 5.48
[10]
  Activity: < 80%

## Cc1cc(O)nc(SCC(=O)c2ccc(O)c(O)c2)n1
[1]
  pIC50: 4.81
[10]
  Activity: < 80%

Reference: ChEMBL document CHEMBL5033990, “Novel Aryl-Substituted Pyrimidones as Inhibitors of 3-Mercaptopyruvate Sulfurtransferase with Antiproliferative Efficacy in Colon Cancer” (J Med Chem, 2021)
